In the library only some 4% were active in any assay of this set; here they are far more common.
TAAR1 antag: human TAAR1 antagonists, primary screen, Fluo-8 calcium fluorescence, CHO RD-HGA16 cells; inhibition, % at 3 µM; antagonist; 1.5% of 360,000 active;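 active = inhibition above a per-plate cutoff, the mean inhibition of test compounds on that plate plus 3 SD, cut at about 49% in these data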
Target sequence (Q96RJ0 whole entry, looked up): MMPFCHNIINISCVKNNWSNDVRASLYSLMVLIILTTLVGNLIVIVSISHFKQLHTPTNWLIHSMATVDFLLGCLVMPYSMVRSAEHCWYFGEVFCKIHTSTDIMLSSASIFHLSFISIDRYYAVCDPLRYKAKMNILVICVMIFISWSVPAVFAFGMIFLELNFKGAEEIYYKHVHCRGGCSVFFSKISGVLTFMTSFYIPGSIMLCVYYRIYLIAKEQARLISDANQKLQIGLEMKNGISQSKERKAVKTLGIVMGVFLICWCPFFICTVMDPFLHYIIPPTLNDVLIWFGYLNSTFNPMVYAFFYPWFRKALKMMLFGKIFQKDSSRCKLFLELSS
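System: CHO RD-HGA16 cells bearing hTAAR1. Reagent: EC80 β-phenethylamine stimulus. Schedule: seeding 17-24 h prior, 75-min 37 °C, 30-min RT dye loading. Signal: Fluo-8 intracellular calcium dye fluorescence, real-time kinetic reads. Read-out: % inhibition from peak post-agonist over basal fluorescence ratio. Benchmarks: vehicle wells and EC80 agonist wells. Replicates: n of 1.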
OX1R antag-1: OX1R (HCRTR1) antagonists, primary screen, fluorescence, CHO/OX1R cells, Fluo-8 calcium, orexin A; inhibition, % at 5 µM; Fluo-8 calcium fluorescence; AID 434989, 2010; 0.43% of 330,000 active;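 active = inhibition above its plate's threshold, mean inhibition of all tested compounds on the plate plus 3 SD, cut at about 37% in these data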
CHO parental Ca: ATP-evoked calcium signal inhibitors, parental CHO, primary screen, counter-screen for OX1R antagonist project, cell-based, fluorescence, Fluo-8 calcium dye | inhibition, % at 5.6 µM | AID 463079, 2010 | parental CHO-K1, ATP-induced calcium, Fluo-8 fluorescence | 0.63% of 330,000 active;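 active = inhibition above that plate's mean sample inhibition plus 3 SD, cut at about 26% in these data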
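Test system: untransfected parental CHO cell line; also added: ATP stimulus; dosing: 5.6 µM, single dose; signal: calcium-sensitive Fluo-8 fluorescence; measure: percent inhibition of ATP-evoked calcium rise, normalized to controls; benchmarks: low control ATP plus DMSO, high control DMSO only; replication: one well per compound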
OX1R antag-2: antagonists of human orexin 1 receptor (OX1R); Orexin/Hypocretin receptor type 1 (Homo sapiens), O43613; OX1R-expressing cells, FRET antagonist read-out; inhibition, % at 6.6 µM; 1.8% of 330,000 active; AID 485270, 2010; in the data active = inhibition mostly above about 38%, no sharp cut-off; inactive = mostly below about 40%
TAAR1 agonist: human TAAR1 agonists, primary screen, Fluo-8 calcium fluorescence, CHO RD-HGA16 cells | Trace amine-associated receptor 1 (Homo sapiens), Q96RJ0 | vehicle wells 0%, saturating PEA agonist 100% | activation, % at 3 µM | 0.99% of 360,000 active | AID 624467, 2012;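 active = activation above the mean activation of all test compounds in the run plus 3 SD, cut at about 38% in these data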
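Repeats: no replicates (n 1) | Material: CHO-derived RD-HGA16 cells with stable Gα16 and human TAAR1 | Technique: Kinetic Fluo-8 calcium fluorescence | Schedule: 17-24 h seeding, 75 min 37 °C dye, 30 min RT | Evaluation: % activation from peak over basal fluorescence ratio, DMSO-to-PEA scaled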
TAAR1 ag confirm: human TAAR1 agonists, retest of hits, confirmation, Fluo-8 calcium fluorescence, CHO RD-HGA16 cells; AID 651783, 2012; 82% of 2,400 active; scaled: DMSO 0%, maximal phenethylamine 100%; shares compounds with TAAR1 agonist; activation, % at 3 µM;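 active = activation above a cutoff set at the run's mean compound activation plus 3 SD, cut at about 39% in these data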
Ga16 nonsel ag: nonselective calcium mobilization agonists, CHO-Ga16 cells, counter-screen for hTAAR1 agonist project, cell-based, fluorescence, CHO-Ga16 parental line; Fluo-8 calcium fluorescence; normalized to maximal ATP response, DMSO zero; shares compounds with TAAR1 agonist; activation, % at 3 µM; AID 651787, 2012; 50% of 2,400 active;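 active = activation above the run cutoff, the mean activation over all tested wells plus 3 SD, cut at about 12% in these data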
TAAR1 desens: TAAR1 desensitization by agonist hits, confirmation, counter-screen for TAAR1 agonist project, cell-based, fluorescence, tachyphylaxis | shares compounds with TAAR1 agonist | CHO RD-HGA16 hTAAR1, Fluo-8 calcium, beta-PEA response inhibition | inhibition, % at 3 µM | 46% of 2,400 active | AID 651951, 2012;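 active = inhibition above the run cutoff, the mean inhibition of all test compounds plus 3 SD, cut at about 49% in these data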;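 also: beta-PEA stimulus applied at its EC80; loss of beta-PEA calcium signal after compound pretreatment read as receptor desensitization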
Ga16 nonsel ant: inhibition of ATP-evoked calcium response in CHO-Ga16 cells, counter-screen for TAAR1 agonist project, cell-based, fluorescence. shares compounds with TAAR1 agonist. CHO-Ga16 ATP-induced calcium, Fluo-8 fluorescence. inhibition, % at 3 µM. 39% of 2,400 active;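 active = inhibition above the plate's mean compound inhibition plus 3 SD, computed per plate, cut at about 22% in these data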
Hits are given with their value; . = inactive; / = no result shown.

SMILES	TAAR1 antag	OX1R antag-1	CHO parental Ca	OX1R antag-2	TAAR1 agonist	TAAR1 ag confirm	Ga16 nonsel ag	TAAR1 desens	Ga16 nonsel ant
O=C(COC(=O)c1cc(Br)ccc1O)Nc1ccc2c(c1)OCO2	70.2	.	.	.	75.4	43.7	35.6	.	40.1
CC(C)C[C@H]1CN=C(Nc2ccccc2)N1CCCC1CCCCC1	.	.	.	.	58	58	26	.	27
CC(=O)c1ccc(NC(=O)C2C3C=CC(C3=C(c3ccccc3)c3ccccc3)C2C(=O)O)cc1 (stereo not given)	.	.	.	.	75	102	71	.	.
O=C1OC(c2ccccc2)Cc2cc(C(=O)N3CCN(c4ccc(F)cc4)CC3)ccc21 (stereo not given)	.	/	/	/	.	/	/	/	/
CC(=O)c1c(C)[nH]c(C(=O)CN2C(=O)NC(C)(c3ccc4c(c3)OCO4)C2=O)c1C (stereo not given)	.	.	.	.	.	/	/	/	/
CN=c1scc(-c2cccs2)n1/N=C/c1ccc(O)c(O)c1O	.	.	.	.	45.0	56.4	21.3	.	.
O=c1[nH]c(=O)n(-c2ccccc2)c2c1C(C(F)(F)F)(C(F)(F)F)N=C(CCC1CCCCC1)N2	.	.	.	.	47	101	70	95	52
CCNc1ccc2noc3c2c1C(=O)c1ccccc1-3	90	103	42	123	318	114	127	66	66
CCOC(=O)C1=C(C)N(CCCC(=O)O)C(=O)NC1c1ccccc1OS(=O)(=O)c1ccc(C)cc1 (stereo not given)	/	.	.	.	/	/	/	/	/
CNC(=S)N/N=C/c1ccccc1Cl	.	.	.	.	.	/	/	/	/
Brc1ccc(C2=CC(c3cccs3)n3ncnc3N2)cc1 (stereo not given)	110.2	.	41.3	.	164.4	.	50.9	61.8	57.3
O=C(NCC(=O)N1CCN(Cc2c(F)cccc2Cl)CC1)c1cccc(Cl)c1	.	/	/	/	.	/	/	/	/
Cc1cc(N/N=C/c2ccccc2O)nc(N2CCOCC2)n1	.	.	.	.	43	66	.	82	.
Cc1nc(NCCc2ccccc2)c2nnn(Cc3ccccc3)c2n1	.	.	.	.	51.2	76.6	15.0	.	.
CCOC(=O)C1=C(C)N(CC(C)C)C(=O)C1	.	.	.	.	.	/	/	/	/
O=C(NCc1ccccc1)[C@@H]1CCCN1C(=O)[C@H]1CCCN1C(=O)c1ccccc1C(F)(F)F	.	/	/	/	.	/	/	/	/
CCOC(=O)c1cc(CC)sc1NC(=O)COC(=O)c1cc[n+]([O-])cc1	.	.	.	.	.	/	/	/	/
CC(C)Cn1c(SCC(=O)N2CCc3ccccc3C2)nc2cc(Cl)ccc2c1=O	.	.	.	.	.	/	/	/	/
CCN1C(=O)Cc2cc(S(=O)(=O)NCCc3ccccc3)ccc21	.	.	.	.	51.2	45.6	.	.	.
O=C(C1=C(O)C(=O)N(CCc2ccccc2)C1c1ccncc1)c1cc2ccccc2o1 (stereo not given)	.	.	.	.	43.6	53.9	.	.	.
O=c1cc(-c2c(F)c(F)c(F)c(F)c2F)oc2ccccc12	.	.	.	.	.	/	/	/	/
CCCCCNC(=O)C1CC=CCC1C(=O)O (stereo not given)	.	.	.	.	49.0	.	.	.	.
C#CCN1C[C@@]2(O)CC[C@@H](O)[C@@H](OC)[C@@H]2[C@@]1(C)[C@H](O)CC=C(C)C	.	/	/	/	.	/	/	/	/
Cc1ccc(C(=O)C[n+]2cccc3cc(C)ccc32)cc1	.	.	.	.	.	/	/	/	/
O=C(O)C1C2CCC(C2)C1C(=O)NCCC1=CCCCC1 (stereo not given)	85.4	.	.	.	79.8	94.5	.	77.1	.
SMILES	TAAR1 antag	OX1R antag-1	CHO parental Ca	OX1R antag-2	TAAR1 agonist	TAAR1 ag confirm	Ga16 nonsel ag	TAAR1 desens	Ga16 nonsel ant
C/C(=N\NC(=O)c1nnn(-c2nonc2N)c1-c1ccc2c(c1)OCO2)c1ccccc1	.	.	.	.	60.2	96.1	46.4	.	.
COC(=O)C1=C(C)N(C)C(=NCc2ccc(OC)cc2)NC1c1ccccc1 (stereo not given)	.	/	/	/	.	/	/	/	/
O=C(Nc1ccc(F)cc1)Nc1ccc(Oc2ncnc3cc(Cl)ccc23)nc1	.	.	.	.	56	75	.	81	.
Fc1ccccc1-c1nc(-c2ccc(-c3nn[nH]n3)cc2)no1	.	.	.	.	51.0	.	15.8	.	.
Cc1ccc(Oc2cnc3ccccc3n2)cc1	.	.	.	.	.	/	/	/	/
Cc1ccccc1N(CC(=O)NCC1CCCO1)C(=O)CNS(=O)(=O)c1ccc(F)cc1 (stereo not given)	.	.	.	.	.	/	/	/	/
OCCNc1nc(N2CCCCC2)nc2ccccc12	.	.	.	.	.	/	/	/	/
C/C(=N\NC(=O)c1nnn(-c2nonc2N)c1-c1ccc2c(c1)OCO2)c1ccc(C)cc1	79.9	.	.	.	124.9	126.6	94.0	83.3	63.7
CCc1cc(=O)[nH]c(SCc2ccc(C)cc2)n1	.	.	.	.	.	/	/	/	/
CC(C)(C)OC(=O)N[C@H](C(=O)OC(C)(C)C)c1ccccc1	.	.	.	.	.	/	/	/	/
Cn1ccc2c(N3CCCCC3)cc3c(c21)C1CCC3C1 (stereo not given)	.	/	/	/	.	/	/	/	/
O=C(CSCc1nc2ccccc2[nH]1)Nc1ccc2ccccc2c1	.	.	.	.	.	/	/	/	/
Cc1cc(Nc2ccc(Cl)cc2)nc(N)n1	.	.	.	.	52.7	61.0	.	.	.
CC(CCc1ccc(O)cc1)N(C)CCc1ccccc1 (stereo not given)	.	.	.	.	49	61	.	.	.

From PubChem BioAssay
